Experimental data from ChEMBL document CHEMBL4152256, “Structure-activity relationship of new antimalarial 1-aryl-3-susbtituted propanol derivatives: Synthesis, preliminary toxicity profiling, parasite life cycle stage studies, target exploration, and targeted delivery” (Eur J Med Chem, 2018).

Legend:
[1] = Genotoxicity in Salmonella typhimurium TA1535 harboring pSK1002 assessed as survival at 0.063 mg/ml in absence of Sprague-Dawley rat liver S9 fraction after by SOS/umu assay relative to control; assay type: toxicity, organism-based; details: salmonella enterica subsp. enterica serovar typhimurium, read-out: Survival
[2] = Genotoxicity in Salmonella typhimurium TA1535 harboring pSK1002 assessed as umu gene induction at 0.031 mg/ml in presence of Sprague-Dawley rat liver S9 fraction after by SOS/umu assay relative to control; assay type: toxicity, organism-based; details: salmonella enterica subsp. enterica serovar typhimurium, read-out: FC
[3] = Genotoxicity in Salmonella typhimurium TA1535 harboring pSK1002 assessed as umu gene induction at 0.063 mg/ml in presence of Sprague-Dawley rat liver S9 fraction after by SOS/umu assay relative to control; assay type: toxicity, organism-based; details: salmonella enterica subsp. enterica serovar typhimurium, read-out: FC
[4] = Genotoxicity in Salmonella typhimurium TA1535 harboring pSK1002 assessed as umu gene induction at 0.125 mg/ml in presence of Sprague-Dawley rat liver S9 fraction after by SOS/umu assay relative to control; assay type: toxicity, organism-based; details: salmonella enterica subsp. enterica serovar typhimurium, read-out: FC
[5] = Genotoxicity in Salmonella typhimurium TA1535 harboring pSK1002 assessed as survival at 0.008 mg/ml in presence of Sprague-Dawley rat liver S9 fraction after by SOS/umu assay relative to control; assay type: toxicity, organism-based; details: salmonella enterica subsp. enterica serovar typhimurium, read-out: Survival
[6] = Genotoxicity in Salmonella typhimurium TA1535 harboring pSK1002 assessed as umu gene induction at 0.001 mg/ml in presence of Sprague-Dawley rat liver S9 fraction after by SOS/umu assay relative to control; assay type: toxicity, organism-based; details: salmonella enterica subsp. enterica serovar typhimurium, read-out: FC
[7] = Genotoxicity in Salmonella typhimurium TA1535 harboring pSK1002 assessed as umu gene induction at 0.008 mg/ml in absence of Sprague-Dawley rat liver S9 fraction after by SOS/umu assay relative to control; assay type: toxicity, organism-based; details: salmonella enterica subsp. enterica serovar typhimurium, read-out: FC
[8] = Genotoxicity in Salmonella typhimurium TA1535 harboring pSK1002 assessed as umu gene induction at 0.002 mg/ml in absence of Sprague-Dawley rat liver S9 fraction after by SOS/umu assay relative to control; assay type: toxicity, organism-based; details: salmonella enterica subsp. enterica serovar typhimurium, read-out: FC
[9] = Genotoxicity in Salmonella typhimurium TA1535 harboring pSK1002 assessed as survival at 0.016 mg/ml in presence of Sprague-Dawley rat liver S9 fraction after by SOS/umu assay relative to control; assay type: toxicity, organism-based; details: salmonella enterica subsp. enterica serovar typhimurium, read-out: Survival
[10] = Genotoxicity in Salmonella typhimurium TA1535 harboring pSK1002 assessed as survival at 0.125 mg/ml in absence of Sprague-Dawley rat liver S9 fraction after by SOS/umu assay relative to control; assay type: toxicity, organism-based; details: salmonella enterica subsp. enterica serovar typhimurium, read-out: Survival
[11] = Genotoxicity in Salmonella typhimurium TA1535 harboring pSK1002 assessed as survival at 0.016 mg/ml in absence of Sprague-Dawley rat liver S9 fraction after by SOS/umu assay relative to control; assay type: toxicity, organism-based; details: salmonella enterica subsp. enterica serovar typhimurium, read-out: Survival
[12] = Genotoxicity in Salmonella typhimurium TA1535 harboring pSK1002 assessed as umu gene induction at 0.002 mg/ml in presence of Sprague-Dawley rat liver S9 fraction after by SOS/umu assay relative to control; assay type: toxicity, organism-based; details: salmonella enterica subsp. enterica serovar typhimurium, read-out: FC
[13] = Genotoxicity in Salmonella typhimurium TA1535 harboring pSK1002 assessed as survival at 0.031 mg/ml in presence of Sprague-Dawley rat liver S9 fraction after by SOS/umu assay relative to control; assay type: toxicity, organism-based; details: salmonella enterica subsp. enterica serovar typhimurium, read-out: Survival
[14] = Genotoxicity in Salmonella typhimurium TA1535 harboring pSK1002 assessed as umu gene induction at 0.016 mg/ml in absence of Sprague-Dawley rat liver S9 fraction after by SOS/umu assay relative to control; assay type: toxicity, organism-based; details: salmonella enterica subsp. enterica serovar typhimurium, read-out: FC
[15] = Genotoxicity in Salmonella typhimurium TA1535 harboring pSK1002 assessed as survival at 0.001 mg/ml in absence of Sprague-Dawley rat liver S9 fraction after by SOS/umu assay relative to control; assay type: toxicity, organism-based; details: salmonella enterica subsp. enterica serovar typhimurium, read-out: Survival
[16] = Genotoxicity in Salmonella typhimurium TA1535 harboring pSK1002 assessed as umu gene induction at 0.125 mg/ml in absence of Sprague-Dawley rat liver S9 fraction after by SOS/umu assay relative to control; assay type: toxicity, organism-based; details: salmonella enterica subsp. enterica serovar typhimurium, read-out: FC
[17] = Genotoxicity in Salmonella typhimurium TA1535 harboring pSK1002 assessed as umu gene induction at 0.016 mg/ml in presence of Sprague-Dawley rat liver S9 fraction after by SOS/umu assay relative to control; assay type: toxicity, organism-based; details: salmonella enterica subsp. enterica serovar typhimurium, read-out: FC
[18] = Genotoxicity in Salmonella typhimurium TA1535 harboring pSK1002 assessed as survival at 0.004 mg/ml in absence of Sprague-Dawley rat liver S9 fraction after by SOS/umu assay relative to control; assay type: toxicity, organism-based; details: salmonella enterica subsp. enterica serovar typhimurium, read-out: Survival
[19] = Genotoxicity in Salmonella typhimurium TA1535 harboring pSK1002 assessed as survival at 0.031 mg/ml in absence of Sprague-Dawley rat liver S9 fraction after by SOS/umu assay relative to control; assay type: toxicity, organism-based; details: salmonella enterica subsp. enterica serovar typhimurium, read-out: Survival
[20] = Genotoxicity in Salmonella typhimurium TA1535 harboring pSK1002 assessed as umu gene induction at 0.001 mg/ml in absence of Sprague-Dawley rat liver S9 fraction after by SOS/umu assay relative to control; assay type: toxicity, organism-based; details: salmonella enterica subsp. enterica serovar typhimurium, read-out: FC
[21] = Selectivity index, ratio of CC50 for human HepG2A16 cells by MTT assay to IC50 for multidrug-resistant Plasmodium falciparum FCR-3; assay type: toxicity; details: HepG2A16 cells, read-out: Ratio CC50/IC50
How it was run: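 HepG2-A16 human hepatoma cells were tested by MTT viability assay to give CC50. Blood-stage activity was measured against the multidrug-resistant P. falciparum FCR-3 strain by [3H]-hypoxanthine incorporation to give IC50. SI = CC50 HepG2 / FCR-3 IC50.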

[22] = Genotoxicity in Salmonella typhimurium TA1535 harboring pSK1002 assessed as umu gene induction at 0.031 mg/ml in absence of Sprague-Dawley rat liver S9 fraction after by SOS/umu assay relative to control; assay type: toxicity, organism-based; details: salmonella enterica subsp. enterica serovar typhimurium, read-out: FC
Plasmodium falciparum [23] = assay: Antiplasmodial activity against chloroquine-sensitive Plasmodium falciparum 3D7 by [3H]-hypoxanthine incorporation assay; assay type: functional, organism-based; details: Plasmodium falciparum, 3D7
How it was run: (§1)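 Blood-stage P. falciparum 3D7 and FCR-3 were tested by a modified [3H]-hypoxanthine incorporation assay. Chloroquine was the reference in all runs.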

[24] = Genotoxicity in Salmonella typhimurium TA1535 harboring pSK1002 assessed as survival at 0.001 mg/ml in presence of Sprague-Dawley rat liver S9 fraction after by SOS/umu assay relative to control; assay type: toxicity, organism-based; details: salmonella enterica subsp. enterica serovar typhimurium, read-out: Survival
[25] = Genotoxicity in Salmonella typhimurium TA1535 harboring pSK1002 assessed as survival at 0.125 mg/ml in presence of Sprague-Dawley rat liver S9 fraction after by SOS/umu assay relative to control; assay type: toxicity, organism-based; details: salmonella enterica subsp. enterica serovar typhimurium, read-out: Survival
[26] = Cytotoxicity against human HepG2A16 cells by MTT assay; assay type: cell-based; details: HepG2A16 cells
How it was run: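 MTT viability assay on HepG2-A16 cells, giving CC50 values.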

Plasmodium falciparum [27] = assay: Antiplasmodial activity against multidrug-resistant Plasmodium falciparum FCR-3 by [3H]-hypoxanthine incorporation assay; assay type: functional, organism-based, FCR-3/Gambia; details: Plasmodium falciparum, FCR-3/Gambia; how it was run: as §1
[28] = Genotoxicity in Salmonella typhimurium TA1535 harboring pSK1002 assessed as survival at 0.002 mg/ml in absence of Sprague-Dawley rat liver S9 fraction after by SOS/umu assay relative to control; assay type: toxicity, organism-based; details: salmonella enterica subsp. enterica serovar typhimurium, read-out: Survival
[29] = Genotoxicity in Salmonella typhimurium TA1535 harboring pSK1002 assessed as umu gene induction at 0.004 mg/ml in presence of Sprague-Dawley rat liver S9 fraction after by SOS/umu assay relative to control; assay type: toxicity, organism-based; details: salmonella enterica subsp. enterica serovar typhimurium, read-out: FC
[30] = Genotoxicity in Salmonella typhimurium TA1535 harboring pSK1002 assessed as survival at 0.063 mg/ml in presence of Sprague-Dawley rat liver S9 fraction after by SOS/umu assay relative to control; assay type: toxicity, organism-based; details: salmonella enterica subsp. enterica serovar typhimurium, read-out: Survival
[31] = Genotoxicity in Salmonella typhimurium TA1535 harboring pSK1002 assessed as umu gene induction at 0.063 mg/ml in absence of Sprague-Dawley rat liver S9 fraction after by SOS/umu assay relative to control; assay type: toxicity, organism-based; details: salmonella enterica subsp. enterica serovar typhimurium, read-out: FC
[32] = Genotoxicity in Salmonella typhimurium TA1535 harboring pSK1002 assessed as survival at 0.004 mg/ml in presence of Sprague-Dawley rat liver S9 fraction after by SOS/umu assay relative to control; assay type: toxicity, organism-based; details: salmonella enterica subsp. enterica serovar typhimurium, read-out: Survival
[33] = Genotoxicity in Salmonella typhimurium TA1535 harboring pSK1002 assessed as survival at 0.008 mg/ml in absence of Sprague-Dawley rat liver S9 fraction after by SOS/umu assay relative to control; assay type: toxicity, organism-based; details: salmonella enterica subsp. enterica serovar typhimurium, read-out: Survival
[34] = Genotoxicity in Salmonella typhimurium TA1535 harboring pSK1002 assessed as umu gene induction at 0.008 mg/ml in presence of Sprague-Dawley rat liver S9 fraction after by SOS/umu assay relative to control; assay type: toxicity, organism-based; details: salmonella enterica subsp. enterica serovar typhimurium, read-out: FC
[35] = Genotoxicity in Salmonella typhimurium TA1535 harboring pSK1002 assessed as umu gene induction at 0.004 mg/ml in absence of Sprague-Dawley rat liver S9 fraction after by SOS/umu assay relative to control; assay type: toxicity, organism-based; details: salmonella enterica subsp. enterica serovar typhimurium, read-out: FC
[36] = Genotoxicity in Salmonella typhimurium TA1535 harboring pSK1002 assessed as survival at 0.002 mg/ml in presence of Sprague-Dawley rat liver S9 fraction after by SOS/umu assay relative to control; assay type: toxicity, organism-based; details: salmonella enterica subsp. enterica serovar typhimurium, read-out: Survival
[37] = Solubility of the compound in DSPC:cholesterol:DSPE-PEG2000-Mal:DOPE-Rho lipid mixture at 250 uM; assay type: physicochemical
How it was run: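 Compound added at 250 µM drug to the initial liposome lipid mixture (10 mM total lipid); precipitation and UV-visible absorbance above 300 nm assessed after encapsulation, removal of unencapsulated material and extraction with 1% w/v SDS in RPMI-A.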

Structure (SMILES): O=[N+]([O-])c1ccc(N2CCN(CCC(O)c3ccc(F)c4ccccc34)CC2)cc1 (stereo unspecified)
- viability at 0.063 mg/ml [1]: 124%
- fold induction at 0.031 mg/ml [2]: 0.5
- fold induction at 0.063 mg/ml [3]: 0.5
- fold induction at 0.125 mg/ml [4]: 0.5
- viability at 0.008 mg/ml [5]: 118%
- fold induction at 0.001 mg/ml [6]: 0.8
- fold induction at 0.008 mg/ml [7]: 1.3
- fold induction at 0.002 mg/ml [8]: 0.8
- viability at 0.016 mg/ml [9]: 117%
- viability at 0.125 mg/ml [10]: 145%
- viability at 0.016 mg/ml [11]: 83.8%
- fold induction at 0.002 mg/ml [12]: 0.9
- viability at 0.031 mg/ml [13]: 122%
- fold induction at 0.016 mg/ml [14]: 1.1
- viability at 0.001 mg/ml [15]: 88%
- fold induction at 0.125 mg/ml [16]: 0.6
- fold induction at 0.016 mg/ml [17]: 0.5
- viability at 0.004 mg/ml [18]: 84.9%
- viability at 0.031 mg/ml [19]: 105%
- fold induction at 0.001 mg/ml [20]: 0.5
- selectivity ratio [21]: 7
- fold induction at 0.031 mg/ml [22]: 0.8
- IC50 (Plasmodium falciparum [23]): 4.74 µM
- viability at 0.001 mg/ml [24]: 110%
- viability at 0.125 mg/ml [25]: 128%
- CC50 [26]: 12.5 µM
- IC50 (Plasmodium falciparum [27]): 1.71 µM
- viability at 0.002 mg/ml [28]: 87%
- fold induction at 0.004 mg/ml [29]: 0.9
- viability at 0.063 mg/ml [30]: 118%
- fold induction at 0.063 mg/ml [31]: 0.7
- viability at 0.004 mg/ml [32]: 109%
- viability at 0.008 mg/ml [33]: 84.2%
- fold induction at 0.008 mg/ml [34]: 0.6
- fold induction at 0.004 mg/ml [35]: 1.2
- viability at 0.002 mg/ml [36]: 107%

Structure (SMILES): OC(CCN1CCN(C(c2ccccc2)c2ccccc2)CC1)c1ccc2c(c1)OCO2 (stereo unspecified)
- selectivity ratio [21]: 25
- IC50 (Plasmodium falciparum [23]): 1.66 µM
- CC50 [26]: 36.1 µM
- IC50 (Plasmodium falciparum [27]): 1.44 µM
- solubility [37]: Insoluble
